Assay [1] in a line: inhibitors of TNFa-induced NFkB p65 translocation, primary screen, imaging, HUVEC, MLSMR starter and 10KST1 sets (AID 438;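 active means inhibition above 20% together with a positive visual image hit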;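 further: compound added about 3h40 before a 20 min TNFalpha stimulation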;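 on inhibition: signal is the nuclear over cytoplasmic p65 intensity ratio per well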). The settings on record: HUVEC TNFa-induced p65 nuclear translocation; cell count: measured here: nuclei count (cytotoxicity indicator), at 2.08 µM; inhibition: at 2 µM, stronger effect = higher value, 0% TNFa-plus-vehicle, 100% no-TNFa wells.
A short description of assay [2]: reduction of polyQ htt aggregates in cells – imaging, exon1htt(103Q)mCFP cells, high-content imaging, primary screen (AID 483).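 Further: compound exposure lasted 3 days before fixation.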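 On nuclei count: percent of the per-plate median nuclei count of sample wells.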 Conditions: exon1htt(103Q)mCFP cell line, aggregate imaging, at 2 µM; inhibition of aggregation: stronger effect = higher value; nuclei count: measured here: cell count, toxicity.
Assay [3] in a line: endothelial E-selectin expression blockers – imaging, HUVEC, immunofluorescence, MLSMR starter and 10KST1 sets, primary screen (AID 487;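 active means visually confirmed hit in the image check and inhibition above 20%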;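 on inhibition: signal is fraction of cell area covered by stained E-selectin grains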;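 on nuclei count: 100% = median nuclei count of all wells on the same plate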). Conditions: HUVEC TNFalpha-induced E-selectin immunofluorescence imaging, at 2 µM; inhibition: stronger effect = higher value; nuclei count: measured here: cell number, toxicity.
Assay [4] has as its target Voltage-gated potassium channel subunit beta-2 (Rattus norvegicus) (UniProt P62483). The assay is described as follows: inhibitors of rat Kvbeta2 reductase activity – biochemical, NADPH fluorescence, primary screen (AID 622;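 active means fluorescence slope higher than the sample average by over 3 SD, cut at about -0.22 in these data, passing the limit was not always enough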;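 further: slope of raw intensity against log time taken from 70 to 1610 s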). Conditions: recombinant KvBeta, 4-cyanobenzaldehyde reduction, at 10 µM, stronger effect = higher value.
Assay [5] shares this target. The assay can be described thus: enhancers of rat Kvbeta2 NADPH turnover – biochemical, NADPH fluorescence, primary screen (AID 623;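 active means NADPH fluorescence slope more negative than the mean of all samples by about 3 SD, 99.7% confidence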;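 further: fluorescence intensity change per second fitted from 20 to 320 s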). Conditions: Recombinant KvBeta, NADPH fluorescence decrease slope, 10 min; at 10 µM; stronger effect = lower value.
Assay [6] concerns the target Muscarinic acetylcholine receptor M4 (Homo sapiens) (UniProt P08173). The assay can be described thus: M4-linked GIRK flux change, two-sided – cell-based, HEK293 M4/GIRK, thallium flux, BTC-AM, M4 allosteric agonist project, primary screen (AID 625;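 active means fluorescence slope after compound addition differing from the mean of all tested samples at 99.7% confidence, mostly higher but some lower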;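 further: thallium influx through GIRK channels coupled to M4 in HEK293 cells with BTC-AM dye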). The settings on record: at 10 µM, actives lie on both sides. The gist of the method: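 assay system = HEK293 cells with M4 receptor and GIRK channels | medium = pH 7.3 thallium assay buffer | doses = 10 µM final, single point | timing = cells overnight at 37 °C, BTC-AM loading 1 h, reads 2 min total | signal = BTC-AM fluorescence, 1 Hz kinetic reads | read-out = post-addition slope, 15–24 s, of baseline-normalized fluorescence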

Assay [7] can be described thus: blockers of RIG-like receptor reporter activation – cell-based, Sendai virus stimulus, luciferase, 10K MLSCN set, TLR/RLR signaling modifier project, primary screen (AID 602276;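 active means inhibition at or above 50% at 10 µM; inactive means inhibition below 50%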;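 further: firefly luciferase from ISG56 promoter only with Renilla not read in this screen; 0% = Sendai virus plus DMSO and 100% = medium plus DMSO without virus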). The settings on record: HEK293 RL24 IRF3 luciferase reporter, at 10 µM, stronger effect = higher value. A general note: A reporter such as luciferase makes a cellular process visible.
A short description of assay [8]: TLR3 IRF3 reporter activation blockers – cell-based, poly I:C stimulus, luciferase, 10K MLSCN set, primary screen (AID 602277;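 active means inhibition of the reporter signal at or above 50%; inactive means inhibition below 50%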). The settings on record: HEK293-TLR3 RL24 IRF3 luciferase reporter, at 10 µM, stronger effect = higher value.
For assay [9], the target named is Alpha-2C adrenergic receptor (Homo sapiens) (UniProt P18825). The assay can be described thus: compounds altering alpha2C-coupled GIRK flux – cell-based, HEK293 alpha2C/GIRK1/2, thallium flux, primary screen (AID 624;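 active means fluorescence slope after compound addition differing from the mean of all screened samples at 99.7% confidence, in either direction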;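 further: slope of fluorescence ratio to pre-addition baseline per second over 15 to 24 s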). Conditions: thallium flux BTC fluorescence, at 10 µM, actives lie on both sides.
Assay [10] is described as follows: inhibitors of larval lipid processing in zebrafish, primary screen, whole organism, PED6 fluorescence, gall bladder and intestine (AID 686;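 active means a full or partial loss of lipid-probe fluorescence in the fish gall bladder, intestine or both, judged by eye; inactive means no fluorescence loss, or compound toxic to the fish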;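 further: larvae 5 to 7 days old with five fish per well; signal comes from phospholipase A2 cleavage of quenched PED6 carried via bile; overnight exposure to compound and PED6 before scoring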). Conditions: Zebrafish larvae PED6 lipid processing, fluorescence scoring; screened at 20 µM (by protocol). The gist of the method:
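Also added: quenched phospholipase substrate PED6, 100 nM final, ingested by larvae; System: zebrafish larvae, 5-7 d; Quantity: 5 larvae per well; Compound: 20 µM single dose; Schedule: overnight compound and PED6 incubation; Read-out: visual per-well fluorescence inhibition score; Measured by: By-eye fluorescence microscopy; Medium: E3.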

Active and inactive are the calls of the source.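 How the source made its calls, unless noted: active means visual image review flags a hit and inhibition of aggregation exceeds 20%; inconclusive means visual hit but inhibition at or below 20%; inactive means no hit on visual image review.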

The text below walks through data of PubChem BioAssay.

Muscarinic acetylcholine receptor M4 (Homo sapiens), sequence (P08173 whole entry, looked up): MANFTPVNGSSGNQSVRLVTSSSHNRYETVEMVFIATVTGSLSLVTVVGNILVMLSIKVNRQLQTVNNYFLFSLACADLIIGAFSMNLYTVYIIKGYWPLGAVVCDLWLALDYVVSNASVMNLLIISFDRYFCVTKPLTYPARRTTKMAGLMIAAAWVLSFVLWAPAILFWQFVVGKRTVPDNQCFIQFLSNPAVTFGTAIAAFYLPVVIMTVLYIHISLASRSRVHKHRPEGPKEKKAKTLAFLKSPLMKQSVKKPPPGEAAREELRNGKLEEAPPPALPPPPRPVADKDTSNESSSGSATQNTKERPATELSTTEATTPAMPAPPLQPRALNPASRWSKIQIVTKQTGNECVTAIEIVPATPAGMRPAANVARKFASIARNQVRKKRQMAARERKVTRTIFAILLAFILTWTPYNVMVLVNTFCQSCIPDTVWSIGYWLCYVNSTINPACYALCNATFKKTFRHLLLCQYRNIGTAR
Voltage-gated potassium channel subunit beta-2 (Rattus norvegicus), sequence (P62483 whole entry, looked up): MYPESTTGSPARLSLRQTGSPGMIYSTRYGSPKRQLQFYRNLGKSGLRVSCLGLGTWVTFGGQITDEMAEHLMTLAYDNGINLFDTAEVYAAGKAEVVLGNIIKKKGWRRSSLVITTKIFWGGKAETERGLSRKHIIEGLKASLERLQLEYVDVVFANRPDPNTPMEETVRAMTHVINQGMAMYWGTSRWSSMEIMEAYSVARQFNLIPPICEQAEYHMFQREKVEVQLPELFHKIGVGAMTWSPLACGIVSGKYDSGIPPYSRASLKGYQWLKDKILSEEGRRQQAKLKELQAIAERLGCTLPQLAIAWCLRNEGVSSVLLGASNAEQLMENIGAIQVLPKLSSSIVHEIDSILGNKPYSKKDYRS
Alpha-2C adrenergic receptor (Homo sapiens), sequence (P18825 whole entry, looked up): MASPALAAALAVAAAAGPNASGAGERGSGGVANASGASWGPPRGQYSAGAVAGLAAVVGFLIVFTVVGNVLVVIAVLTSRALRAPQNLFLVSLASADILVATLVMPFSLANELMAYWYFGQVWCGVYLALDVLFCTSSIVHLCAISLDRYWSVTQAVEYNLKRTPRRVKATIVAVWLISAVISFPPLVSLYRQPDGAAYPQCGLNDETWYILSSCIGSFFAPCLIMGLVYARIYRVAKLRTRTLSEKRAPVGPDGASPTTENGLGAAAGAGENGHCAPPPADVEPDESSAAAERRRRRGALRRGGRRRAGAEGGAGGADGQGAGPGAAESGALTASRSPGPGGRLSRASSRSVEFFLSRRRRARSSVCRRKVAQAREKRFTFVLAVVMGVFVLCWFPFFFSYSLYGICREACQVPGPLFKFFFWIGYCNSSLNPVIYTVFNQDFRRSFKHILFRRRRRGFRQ

By inhibition is commonly meant the relative decrease from the control value, in per cent. Regarding `CCN(C#N)c1nc(NC(C)C)nc(NC(C)C)n1`, in [1], the cell count worked out at 354. In addition, the inhibition in assay [1] is 3.3% (inactive); in [3], -0.6% (inactive); in assay [7] it was 0.243% (inactive); in assay [8], 9.55% (inactive). The inhibition of aggregation in assay [2] is 14.7% (inactive). Besides, the nuclei count in assay [2] turned out to be 100%; in assay [3] it was 82.6%. The fluorescence slope in [4] was -0.316 (inactive); in [6] it was 0.00491 (inactive). Further, in assay [5], the NADPH fluorescence slope was -5.2e-05 (inactive).

For the compound `CCOCCCNS(=O)(=O)c1ccc2c(c1)oc(=O)n2CC(=O)OCC`, the cell count in [1] was 454. For the same compound, the inhibition in assay [1] was -6.6% (inactive); in [3], -7.8% (inactive); in [7], 12.8% (inactive); in assay [8], 23.6% (inactive). In addition, in assay [2], the inhibition of aggregation was 24.3% (inactive). Further, the nuclei count worked out at 119% in [2] and 82.5% in assay [3]. Further, the results for the fluorescence slope in [4] and in assay [6] were -0.444 (inactive) and 0.00606 (inactive), respectively. In assay [5], the NADPH fluorescence slope is 3.2e-05 (inactive).

In the case of `C=CCn1cc(C(=O)NCCOC)c(=O)c2cc(S(=O)(=O)N(CC)CC)ccc21`, the cell count in [1] is 580. For the same compound, the inhibition in assay [1] is -15.8% (inactive); in assay [3], -11.3% (inactive); in [7] it was 7.34% (inactive); in assay [8] it was 17.4% (inactive). The inhibition of aggregation in assay [2] is 7.1% (inactive). In addition, the nuclei count in [2] was determined as 81.2%; in assay [3] it was 115%. Moreover, the figures for the fluorescence slope in assay [4] and in assay [6] were -0.607 (inactive) and 0.00635 (inactive), respectively. Also, the NADPH fluorescence slope in assay [5] was 1.4e-05 (inactive).

As for `O=C(Nc1ccc2c(c1)OCO2)c1nn(-c2ccccc2)c(=O)c2ccccc12`, in [1], the cell count stood at 417. Further, the inhibition was 7.1% (inactive) in [1], 13.5% (inactive) in assay [7] and 11.4% (inactive) in assay [8]. Further, the inhibition of aggregation in [2] is -7.3% (inactive). For the same compound, the nuclei count came to 93.9% in [2] and 150% in [3]. Moreover, the fluorescence slope in assay [4] is -0.621 (inactive). For the same compound, the NADPH fluorescence slope in assay [5] is 2e-05 (inactive). Further, in assay [9], the slope was 0.00664 (inactive).

As to `Cc1ccc(CN2C(=O)CCC2C(=O)NCC2CCCO2)cc1` (centres undefined), the cell count in assay [1] was determined as 317. The inhibition in [1] is 10.5% (inactive); in assay [3], -16.2% (inactive); in assay [7], -7.7% (inactive); in assay [8], 1.56% (inactive). Further, in [2], the inhibition of aggregation is -27.2% (inactive). The nuclei count in assay [2] was 91%; in assay [3], 97.8%. Besides, the fluorescence slope in assay [4] is -0.556 (inactive); in assay [6] it was 0.0066 (inactive). Moreover, in assay [5], the NADPH fluorescence slope is -2.2e-05 (inactive).

As to `O=C(Nc1nc(-c2ccccc2)cs1)C1CCCO1` (centres undefined), the cell count in assay [1] amounted to 440. For the same compound, the inhibition in assay [1] is 9.4% (inactive); in [7], -12.1% (inactive); in assay [8], 98.1% (active). In addition, the inhibition of aggregation in [2] was -2.5% (inactive). Moreover, the nuclei count came to 102% in [2] and 156% in [3]. Further, the fluorescence slope in assay [4] is -0.409 (inactive). Besides, the NADPH fluorescence slope in [5] is -5.9e-05 (inactive). Moreover, the slope in [9] was 0.00563 (inactive). Besides, the result in assay [10] was inactive.

Regarding `Cc1cc(NC(=O)c2ccc(Cl)cc2)no1`, in [1], the cell count was 206. For the same compound, the inhibition in [1] was 0.8% (inactive); in assay [3], -58.4% (inactive); in assay [7], -41.1% (inactive); in assay [8] it was -168% (inactive). The inhibition of aggregation in [2] was 41.9% (active). For the same compound, the nuclei count in assay [2] is 92%; in assay [3] it was 83.6%. Moreover, the fluorescence slope in assay [4] is -0.561 (inactive); in assay [6] it was 0.00496 (inactive). Further, in assay [5], the NADPH fluorescence slope was 1.1e-05 (inactive).

With `CC(=O)Nc1ccc2nc(-c3cccnc3)[nH]c2c1`, in assay [1], the cell count worked out at 435. For the same compound, the inhibition was -3.2% (inactive) in [1], -9.3% (inactive) in assay [3], -7.23% (inactive) in [7] and -16.4% (inactive) in assay [8]. The inhibition of aggregation in [2] was -1.8% (inactive). For the same compound, the figures for the nuclei count in assay [2] and in [3] were 106% and 116%, respectively. Also, the fluorescence slope in assay [4] is -0.571 (inactive); in assay [6], 0.00606 (inactive). The NADPH fluorescence slope in assay [5] is 1.8e-05 (inactive).

As to `COc1cc(OC)cc(-c2nc3cc(C)ccc3o2)c1`, in assay [1], the cell count stood at 424. In addition, the inhibition in assay [1] was 1.7% (inactive); in assay [3], -55.4% (inactive); in assay [7] it was -23.5% (inactive); in assay [8] it was -45.9% (inactive). In assay [2], the inhibition of aggregation is -2% (inactive). The results for the nuclei count in assay [2] and in assay [3] were 90.1% and 99.4%, respectively. The fluorescence slope is -0.55 (inactive) in [4] and 0.00552 (inactive) in [6]. For the same compound, the NADPH fluorescence slope in assay [5] was -4.6e-05 (inactive).

On to `COc1ccc(C)cc1S(=O)(=O)N1CCN(Cc2ccccc2)CC1`, for which the cell count in assay [1] was found to be 708. Moreover, the inhibition in assay [1] is -7.1% (inactive); in assay [3] it was -41.3% (inactive); in [7] it was 21.4% (inactive); in assay [8] it was 19.5% (inactive). Further, in assay [2], the inhibition of aggregation was -4.2% (inactive). The nuclei count amounted to 98.5% in assay [2] and 102% in assay [3]. In addition, the fluorescence slope in assay [4] is -0.558 (inactive); in [6] it was 0.00529 (inactive). For the same compound, the NADPH fluorescence slope in assay [5] was -1.1e-05 (inactive).

As to `CCC(C)OC(=O)C1=C(C)NC2=C(C(=O)C(C(=O)OC)C(C)C2)C1c1ccc(N(C)C)cc1` (centres undefined), the cell count in [1] was determined as 280. Moreover, the inhibition in assay [1] is -2.4% (inactive); in assay [3], -8.6% (inactive); in assay [7] it was 14.7% (inactive); in assay [8] it was 25.6% (inactive). Moreover, the inhibition of aggregation in assay [2] was 12.6% (inactive). Moreover, the nuclei count in assay [2] came out at 104%; in assay [3], 115%. Also, the fluorescence slope in assay [4] is -0.579 (inactive); in assay [6], 0.00551 (inactive). Further, the NADPH fluorescence slope in assay [5] was 2.1e-05 (inactive).

In the case of `CC(C)CN(CC(C)C)c1nc(N)c(C#N)c(CC#N)c1C#N`, the cell count in assay [1] amounted to 326. Also, the inhibition was -7% (inactive) in [1], -60.7% (inactive) in [3] and 62.5% (active) in [8]. Also, the inhibition of aggregation in assay [2] is 9% (inactive). Moreover, the nuclei count came out at 102% in assay [2] and 120% in [3]. Further, the fluorescence slope in assay [4] is -0.318 (inactive). Besides, the NADPH fluorescence slope in assay [5] was -5e-05 (inactive). Further, the slope in assay [9] was 0.00502 (inactive). The compound was called inactive in assay [10].

Consider `O=S(=O)(Nc1cccc2ncccc12)c1cccs1`, for which the cell count in [1] was determined as 469. In addition, the inhibition is -38% (inactive) in assay [1], 39.3% (inactive) in assay [3], -7.18% (inactive) in assay [7] and -3.78% (inactive) in [8]. Further, the inhibition of aggregation in assay [2] is -0.2% (inactive). Further, the nuclei count in assay [2] was found to be 67.2%; in [3] it was 23.8%. Moreover, the fluorescence slope in assay [4] was -0.486 (inactive); in [6], 0.0108 (active). For the same compound, the NADPH fluorescence slope in assay [5] was 2.1e-05 (inactive).

With `Cc1cc(=O)oc2cc(OCC(=O)OCc3nnc(-c4ccccc4)o3)ccc12`, the cell count in [1] is 527. Further, the inhibition in assay [1] is -7.7% (inactive); in [3], -10.9% (inactive); in assay [7] it was 6.17% (inactive); in assay [8] it was 7.89% (inactive). The inhibition of aggregation in assay [2] was 5.8% (inactive). The results for the nuclei count in assay [2] and in [3] were 123% and 121%, respectively. For the same compound, the fluorescence slope in assay [4] is -0.399 (inactive); in assay [6] it was 0.00584 (inactive). Moreover, the NADPH fluorescence slope in [5] was 2.8e-05 (inactive).

Take `COc1cc(C2c3c(oc4c(C)cc(C)cc4c3=O)C(=O)N2Cc2cccnc2)cc(OC)c1OC` (centres undefined): the cell count in assay [1] was determined as 632. Also, the inhibition in assay [1] was 0.3% (inactive); in assay [3], -4.3% (inactive); in assay [7], -24.2% (inactive); in assay [8] it was 3.14% (inactive). The inhibition of aggregation in assay [2] is 7.3% (inactive). In addition, the nuclei count came out at 106% in assay [2] and 97.5% in [3]. Further, the fluorescence slope in assay [4] is -0.552 (inactive); in [6], 0.0049 (inactive). Besides, the NADPH fluorescence slope in [5] was 1.8e-05 (inactive).
